SMILES strings stand for the structures.

In the first test the test system is Radical scavenging activity. As to the kind of experiment: Antioxidant activity assessed as DPPH radical scavenging activity after 30 mins by microplate reader.
Conditions: not given
It is filed as functional. The essentials: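 Modified Mensor method. Sample in absolute MeOH at several concentrations mixed 1:1 with 0.06 mM DPPH in MeOH (100 μL each). Absorbance read at 510 nm at exactly 30 min, then percent inhibition calculated. IC50 taken as the concentration scavenging 50% of DPPH radicals. Triplicate runs. Rutin and Trolox used as reference standards.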
In the case of `C[C@@H]1O[C@@H](OC[C@H]2O[C@@H](OCc3ccccc3)[C@H](O)[C@@H](O)[C@@H]2O)[C@H](O)[C@H](O)[C@H]1OC(=O)/C=C/c1ccc(O)cc1`, the IC50 was greater than 200 µg/mL.

Consider `O=c1c(O[C@@H]2O[C@H](CO)[C@@H](O)[C@H](O)[C@H]2O)c(-c2ccc(O)cc2)oc2cc(O)cc(O)c12` [ASTRAGALIN], for which the half-maximal inhibitory concentration (IC50) is greater than 200 µg/mL.

For `CC(=O)OC[C@H]1O[C@@H](O[C@H]2[C@H](Oc3cc(O)c4c(=O)cc(-c5ccc(O)cc5)oc4c3)O[C@H](CO[C@@H]3O[C@@H](C)[C@H](O)[C@@H](O)[C@H]3O)[C@@H](O)[C@@H]2O)[C@H](O[C@@H]2O[C@H](CO)[C@@H](O)[C@H](O)[C@H]2O)[C@@H](O)[C@@H]1O`, the IC50 is greater than 200 µg/mL.

For `COc1ccc(-c2cc(=O)c3c(O)cc(O[C@@H]4O[C@H](CO[C@@H]5O[C@@H](C)[C@H](O)[C@@H](O)[C@H]5O)[C@@H](O)[C@H](O)[C@H]4O[C@@H]4O[C@H](COC(C)=O)[C@@H](O)[C@H](O)[C@H]4O[C@@H]4O[C@H](CO)[C@@H](O)[C@H](O)[C@H]4O)cc3o2)cc1`, the 50% inhibitory concentration (IC50) is greater than 200 µg/mL.

With `COc1cc([C@H]2Oc3c(OC)cc(CCCO)cc3[C@@H]2CO)ccc1O[C@@H]1O[C@H](CO)[C@@H](O)[C@H](O)[C@H]1O`, the half-maximal inhibitory concentration (IC50) is greater than 200 µg/mL.

As to `O=C(O)/C=C/c1ccc(O)cc1` [COUMARIC ACID], the IC50 was greater than 200 µg/mL.

For the molecule `Oc1ccc(Cc2ccc(O)cc2)cc1`, the IC50 was greater than 200 µg/mL.

In the case of `O=Cc1ccc(O)cc1` [4-HYDROXYBENZALDEHYDE], the IC50 is greater than 200 µg/mL.

Turning to `COc1ccc(-c2cc(=O)c3c(O)cc(O[C@@H]4O[C@H](CO[C@@H]5O[C@@H](C)[C@H](O)[C@@H](O)[C@H]5O)[C@@H](O)[C@H](O)[C@H]4O[C@@H]4O[C@H](CO)[C@@H](O)[C@H](O)[C@H]4O[C@@H]4O[C@H](CO)[C@@H](O)[C@H](O)[C@H]4O)cc3o2)cc1O`, the IC50 was greater than 200 µg/mL.

As to `C[C@@H]1O[C@@H](OC[C@H]2O[C@@H](OCc3ccccc3)[C@H](O)[C@@H](O)[C@@H]2O)[C@H](O)[C@H](O)[C@H]1O` [HYDRANGEIFOLIN I], the half-inhibitory concentration (IC50) was greater than 200 µg/mL.

In the case of `O=C(O)/C=C\c1ccc(O)cc1`, the half-inhibitory concentration (IC50) is greater than 200 µg/mL.

On to `COc1ccc(-c2cc(=O)c3c(O)cc(O[C@@H]4O[C@H](CO[C@@H]5O[C@@H](C)[C@H](O)[C@@H](O)[C@H]5O)[C@@H](O)[C@H](O)[C@H]4O[C@@H]4O[C@H](COC(C)=O)[C@@H](O)[C@H](O)[C@H]4O[C@@H]4O[C@H](CO)[C@@H](O)[C@H](O)[C@H]4O)cc3o2)cc1O`, for which the half-inhibitory concentration (IC50) is greater than 200 µg/mL.

Regarding `C[C@@H]1O[C@@H](OC[C@H]2O[C@@H](OCc3ccccc3)[C@H](O)[C@@H](O)[C@@H]2O)[C@H](OC(=O)/C=C/c2ccc(O)cc2)[C@H](O)[C@H]1O`, the concentration for half-maximal inhibition (IC50) is greater than 200 µg/mL.

On to `COc1ccc(-c2cc(=O)c3c(O)cc(O[C@@H]4O[C@H](CO[C@@H]5O[C@@H](C)[C@H](O)[C@@H](O)[C@H]5O)[C@@H](O)[C@H](O)[C@H]4O[C@@H]4O[C@H](CO)[C@@H](O)[C@H](O)[C@H]4O[C@@H]4O[C@H](CO)[C@@H](O)[C@H](O)[C@H]4O)cc3o2)cc1`, for which the 50% inhibitory concentration (IC50) is greater than 200 µg/mL.

Regarding `C[C@@H]1O[C@@H](OC[C@H]2O[C@@H](Oc3ccc(COC(=O)c4ccccc4)cc3)[C@H](O)[C@@H](O)[C@@H]2O)[C@H](O)[C@H](O)[C@H]1O`, the IC50 was greater than 200 µg/mL.

On to `CC(O)(CC(=O)O)CC(=O)OCc1ccc(O[C@@H]2O[C@H](CO)[C@@H](O)[C@H](O)[C@H]2O)cc1` (stereo partly specified), for which the IC50 was greater than 200 µg/mL.

On to `C[C@@H]1O[C@@H](OC[C@H]2O[C@@H](OCc3ccccc3)[C@H](O)[C@@H](O)[C@@H]2O)[C@H](OC(=O)/C=C\c2ccc(O)cc2)[C@H](O)[C@H]1O`, for which the IC50 was greater than 200 µg/mL.

Regarding `COc1ccc(-c2cc(=O)c3c(O)cc(O[C@@H]4O[C@H](CO[C@@H]5O[C@@H](C)[C@H](O)[C@@H](O)[C@H]5O)[C@@H](O)[C@H](O)[C@H]4O[C@@H]4O[C@H](CO)[C@@H](O)[C@H](OC(C)=O)[C@H]4O[C@@H]4O[C@H](CO)[C@@H](O)[C@H](O)[C@H]4O)cc3o2)cc1`, the IC50 was greater than 200 µg/mL.

For `COC(=O)/C=C/c1ccc(O)cc1` [METHYL P-HYDROXYCINNAMATE], the half-maximal inhibitory concentration (IC50) is greater than 200 µg/mL.

Staying with this test, now noted: read-out: IC50.
On to `OC[C@H]1O[C@@H](OCc2ccccc2)[C@H](O)[C@@H](O)[C@@H]1O`, for which the IC50 turned out to be 223 µM.

With `O=C(/C=C/c1ccc(O)c(O)c1)O[C@@H]1C[C@](O)(C(=O)O)C[C@@H](OC(=O)/C=C/c2ccc(O)c(O)c2)[C@H]1O`, the IC50 stood at 32.4 µM.

In the case of `O=c1c(O[C@@H]2O[C@H](CO)[C@@H](O)[C@H](O)[C@H]2O)c(-c2ccc(O)c(O)c2)oc2cc(O)cc(O)c12` [ISOQUERCETIN], the IC50 came out at 60.6 µM.

Take `COc1cc(/C=C/C(=O)O)ccc1O` [FERULATE]: the concentration for half-maximal inhibition (IC50) worked out at 62.4 µM.

For the molecule `C=CCc1ccc(O[C@@H]2O[C@H](CO)[C@@H](O)[C@H](O)[C@H]2O)c(OC)c1` [CITRUSIN C], the half-inhibitory concentration (IC50) stood at 328 µM.

Turning to `O=C(/C=C/c1ccc(O)c(O)c1)O[C@@H]1[C@H](O)C[C@@](O)(C(=O)O)C[C@H]1OC(=O)/C=C/c1ccc(O)c(O)c1`, the concentration for half-maximal inhibition (IC50) came out at 28.9 µM.

For the molecule `O=C(/C=C/c1ccc(O)cc1)O[C@@H]1C[C@](O)(C(=O)O)C[C@@H](OC(=O)/C=C/c2ccc(O)c(O)c2)[C@H]1O`, the IC50 is 57.4 µM.

As to `Cc1c(C)c2c(c(C)c1O)CCC(C)(C(=O)O)O2` (stereo unspecified) [TROLOX], the concentration for half-maximal inhibition (IC50) was 25.9 µM.

With `O=C(O)[C@H]1O[C@@H](Oc2c(-c3ccc(O)c(O)c3)oc3cc(O)cc(O)c3c2=O)[C@H](O)[C@@H](O)[C@@H]1O` [QUERCETIN GLUCURONIDE], the IC50 was determined as 37.2 µM.

For the molecule `COc1cc([C@H]2Oc3c(OC)cc(CCCO)cc3[C@@H]2CO[C@@H]2O[C@H](CO)[C@@H](O)[C@H](O)[C@H]2O)ccc1O`, the IC50 worked out at 284 µM.

For `C[C@@H]1O[C@@H](OC[C@H]2O[C@@H](Oc3c(-c4ccc(O)c(O)c4)oc4cc(O)cc(O)c4c3=O)[C@H](O)[C@@H](O)[C@@H]2O)[C@H](O)[C@H](O)[C@H]1O` [RUTIN], the IC50 came to 38.7 µM.

As for `O=C(/C=C/c1ccc(O)c(O)c1)O[C@@H]1C[C@](O)(C(=O)O)C[C@@H](O)[C@H]1O` [CHLOROGENIC ACID], the IC50 was 45.5 µM.

Source of the values: ChEMBL document CHEMBL2331388, “Flavone tetraglycosides and benzyl alcohol glycosides from the Mongolian medicinal plant Dracocephalum ruyschiana” (J Nat Prod, 2013).
